# ChEMBL document CHEMBL4033642, “Design and synthesis of neolamellarin a derivatives targeting heat shock protein 90” (Eur J Med Chem, 2017)
# What was measured:
# NCI-H1299 [1] = assay: Antiproliferative activity against human H1299 cells after 48 hrs by resazurin dye-based fluorescence assay; assay type: functional, cell-based; details: NCI-H1299, 48 h
# Outline: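 H1299 non-small-cell lung cells, kept subconfluent, passages 3–30, seeded 2000 cells/well; after 24 h exposed to serial concentrations in serum complete medium, 0.1% DMSO final, for 48 h. Resazurin then added, 16 h at 37 °C; fluorescence read at 544 nm excitation/595 nm emission, proportional to viable cells. IC50 from three repeats.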
# NCI-H1299 [2] = assay: Antiproliferative activity against human H1299 cells assessed as inhibition of cell viability after […] by resazurin dye-based fluorescence assay; assay type: functional
# Outline: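 H1299 cells, 2000/well, seeded 24 h, then exposed to serial compound concentrations in serum-containing complete medium for 48 h (DMSO vehicle, 0.1% final). Resazurin (2 mg/mL stock) added, 16 h at 37 °C. Fluorescence read at 544 nm ex / 595 nm em; RFU taken as proportional to living cells.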
# [3] = target: T1, Heat shock protein HSP 90-alpha (Homo sapiens, UniProt P07900); assay: Inhibition of HSP90alpha in human H1299 cells assessed as decrease in AKT levels after 72 hrs by Western blot analysis; assay type: cell-based
# Outline: (§1)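 H1299 cells seeded in 15 cm dishes at 8 × 10⁴ cells/mL, 24 h, then treated at 7.5 and 15 µM for 72 h at 37 °C; DMSO-only controls. Lysed on ice 30 min, cleared at 10000 × g, protein by BCA. 25–100 µg run on 10% or 12% SDS-PAGE, blotted to nitrocellulose. Probed with antibodies to CDK2, EGFR, p-EGFR (Tyr1068), AKT, p-AKT, cleaved PARP; β-actin loading control; chemiluminescence; three repeats.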
# [4] = target: T1, Heat shock protein HSP 90-alpha; assay: Inhibition of HSP90alpha in human H1299 cells assessed as decrease in phosphorylation of EGFR after 72 hrs by Western blot analysis; assay type: cell-based; outline: as §1
# [5] = target: T1, Heat shock protein HSP 90-alpha; assay: Inhibition of HSP90alpha in human H1299 cells assessed as decrease in EGFR levels after 72 hrs by Western blot analysis; assay type: cell-based; outline: as §1
# [6] = target: T1, Heat shock protein HSP 90-alpha; assay: Inhibition of HSP90alpha in human H1299 cells assessed as decrease in phosphorylation of AKT after 72 hrs by Western blot analysis; assay type: cell-based; outline: as §1
# NCI-H1299 [7] = assay: Induction of apoptosis in human H1299 cells assessed as inhibition of expression of CDK2 after 72 hrs by Western blot analysis; assay type: functional, cell-based; outline: as §1
# NCI-H1299 [8] = assay: Induction of apoptosis in human H1299 cells assessed as increase in cleaved PARP levels after 72 hrs by Western blot analysis; assay type: functional, cell-based; outline: as §1
# [9] = target: T1, Heat shock protein HSP 90-alpha; assay: Inhibition of FITC-GA binding to N-terminal domain of HSP90alpha (unknown origin) after 5 hrs by fluorescence polarization assay
compound,measurement,setting,value
COc1ccc(-c2cn(Cc3ccc(O)c(O)c3)cc2-c2ccc(OC)cc2)cc1,IC50,NCI-H1299 [1],19.1 µM
same,inhibition,NCI-H1299 [2],Dose-dependent effect
C=CCNC1=C2C[C@@H](C)C[C@H](OC)[C@H](O)[C@@H](C)/C=C(\C)[C@H](OC(N)=O)[C@@H](OC)/C=C\C=C(/C)C(=O)NC(=CC1=O)C2=O [TANESPIMYCIN],IC50,NCI-H1299 [1],0.2 µM
COc1cc(-c2cn(Cc3ccc(O)c(O)c3)cc2-c2cc(OC)c(OC)c(OC)c2)cc(OC)c1OC,IC50,NCI-H1299 [1],29.2 µM
COc1ccc(Cn2cc(-c3ccc(O)cc3)c(-c3ccc(O)cc3)c2)c(OC)c1OC,IC50,NCI-H1299 [1],25.1 µM
COc1cc(Cn2cc(-c3ccc(O)c(O)c3)c(-c3ccc(O)c(O)c3)c2)cc(OC)c1OC,inhibition,[3],Dose-dependent effect
same,inhibition,[4],Dose-dependent effect
same,inhibition,[5],Dose-dependent effect
same,inhibition,[6],Dose-dependent effect
same,inhibition,NCI-H1299 [7],Dose-dependent effect
same,IC50,NCI-H1299 [1],13.2 µM
same,Activity,NCI-H1299 [8],Dose-dependent effect
same,inhibition,NCI-H1299 [2],Dose-dependent effect
same,IC50,[9],852 nM
COc1ccc(-c2cn(Cc3ccc(O)c(O)c3)cc2-c2ccc(OC)c(OC)c2)cc1OC,IC50,NCI-H1299 [1],23.4 µM
COc1cc(-c2cn(Cc3ccc(O)cc3)cc2-c2cc(OC)c(OC)c(OC)c2)cc(OC)c1OC,IC50,NCI-H1299 [1],> 100 µM
COc1ccc(Cn2cc(-c3ccc(O)c(O)c3)c(-c3ccc(O)c(O)c3)c2)cc1OC,inhibition,[3],Dose-dependent effect
same,inhibition,[4],Dose-dependent effect
same,inhibition,[5],Dose-dependent effect
same,inhibition,[6],Dose-dependent effect
same,inhibition,NCI-H1299 [7],Dose-dependent effect
same,IC50,NCI-H1299 [1],10.5 µM
same,Activity,NCI-H1299 [8],Dose-dependent effect
same,inhibition,NCI-H1299 [2],Dose-dependent effect
same,IC50,[9],374 nM
Oc1ccc(-c2cn(Cc3ccccc3)cc2-c2ccc(O)cc2)cc1,IC50,NCI-H1299 [1],26.9 µM
COc1ccccc1Cn1cc(-c2ccc(O)c(O)c2)c(-c2ccc(O)c(O)c2)c1,IC50,NCI-H1299 [1],8.6 µM
COc1cccc(Cn2cc(-c3ccc(O)cc3)c(-c3ccc(O)cc3)c2)c1,IC50,NCI-H1299 [1],25.3 µM
COc1ccc(-c2cn(Cc3ccc(O)cc3)cc2-c2ccc(OC)c(OC)c2)cc1OC,IC50,NCI-H1299 [1],30.6 µM
COc1ccc(Cn2cc(-c3ccc(O)cc3)c(-c3ccc(O)cc3)c2)cc1OC,IC50,NCI-H1299 [1],29.2 µM
same,inhibition,NCI-H1299 [2],Dose-dependent effect
COc1ccc(Cn2cc(-c3ccc(O)c(O)c3)c(-c3ccc(O)c(O)c3)c2)cc1,inhibition,[3],Dose-dependent effect
same,inhibition,[4],Dose-dependent effect
same,inhibition,[5],Dose-dependent effect
same,inhibition,[6],Dose-dependent effect
same,inhibition,NCI-H1299 [7],Dose-dependent effect
same,IC50,NCI-H1299 [1],8.3 µM
same,Activity,NCI-H1299 [8],Dose-dependent effect
same,inhibition,NCI-H1299 [2],Dose-dependent effect
same,IC50,[9],752 nM
COc1ccccc1Cn1cc(-c2ccc(O)cc2)c(-c2ccc(O)cc2)c1,IC50,NCI-H1299 [1],23.1 µM
COc1ccc(-c2cn(Cc3ccc(O)cc3)cc2-c2ccc(OC)cc2)cc1,IC50,NCI-H1299 [1],20.5 µM
COc1ccc(Cn2cc(-c3ccc(O)cc3)c(-c3ccc(O)cc3)c2)c(OC)c1,IC50,NCI-H1299 [1],31.6 µM
COc1ccc(-c2cn(Cc3ccccc3O)cc2-c2ccc(OC)cc2)cc1,IC50,NCI-H1299 [1],20.8 µM
COc1ccc(Cn2cc(-c3ccc(O)cc3)c(-c3ccc(O)cc3)c2)cc1,IC50,NCI-H1299 [1],37.3 µM
